From PubChem BioAssay AID2527 (Broad Institute, 2010) come the findings set out here.

The test system of the assay is platelets, A23187-induced P-selectin, flow cytometry. As to the kind of experiment: calcium ionophore platelet activation inhibition – cell-based, fluorescence, flow cytometry, platelets, selectivity assay, confirmation (AID 2527). To be noted: at 30 µM; active compounds read high. In short, it runs like this:
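Assay system: stimulated platelets. Dosing: 30 µM, one dose. Schedule: 20 min compound, 15 min A23187, 20 min stain. Technique: flow cytometry, PE anti-P-selectin.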
Background: In flow cytometry, cells or beads pass a laser one at a time.

For orientation: inhibition means the relative decrease from the control value, in per cent.

Structures are written as SMILES. The source made the active and inactive calls.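 The calls were made as follows: active = at 30 µM dose, two-repeat average suppression of induced P-selectin signal exceeds 50%; inactive = average suppression 50% or lower.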

As to `CCCC(=O)Nc1cccc(NC(=O)c2ccccc2Br)c1`, the inhibition was 3.45% (inactive).
Regarding `O=C(Nc1cccc(NC(=O)c2ccccc2Cl)c1)c1ccco1`, the inhibition was 5.95% (inactive).
